Experimental data published in ChEMBL document CHEMBL5260841, “Discovery of N-(4-(6-Acetamidopyrimidin-4-yloxy)phenyl)-2-(2-(trifluoromethyl)phenyl)acetamide (CHMFL-FLT3-335) as a Potent FMS-like Tyrosine Kinase 3 Internal Tandem Duplication (FLT3-ITD) Mutant Selective Inhibitor for Acute Myeloid Leukemia” (J Med Chem, 2019).

Tests used:
[1] = AUC (0 to t) in Sprague-Dawley rat at 1 mg/kg, iv; type: ADME, organism-based; parameters: dose 1 mg/kg, route iv; details: in vivo
In short: (§1)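 Sprague-Dawley rats dosed IV at 1 mg/kg or by oral gavage at 10 mg/kg. Parameters from plasma exposure: AUC(0-t), AUC(0-∞), MRT, T1/2, Tmax, Vz, CLz, Cmax. Values are mean ± SD from three animals.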

[2] = Clearance in Sprague-Dawley rat at 10 mg/kg, po; type: ADME, organism-based; details: in vivo, read-out: CL(app) (converted); in short: as §1
MV4-11 [3] = experiment: Antitumor activity against human MV4-11 cells xenografted in nu/nu mouse assessed as increase in tumor cell apoptosis administered orally via gavage for 28 days by tunel staining based immunohistochemical analysis; type: functional; details: dose 25-100 mg/kg/day, route po, time 28.0 day
In short: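 Tumours taken from MV4-11 xenograft mice after 28 days of daily oral dosing. Tissue stained with HE, Ki-67 (proliferation) and TUNEL (apoptosis), and treated groups compared with the vehicle group.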

BaF3 [4] = experiment: Antiproliferative activity against mouse BaF3 cells transfected with TEL-fused FLT3 assessed as cell growth inhibition incubated for 72 hrs by CCK-8 assay; type: functional
In short: (§2)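 Kinase-transformed isogenic BaF3 lines grown in RPMI 1640 with 10% FBS, 2% L-glutamine and pen/strep at 37 °C, 5% CO2. Seeded at 1500-3000 cells/well and treated with a compound concentration series for 72 h. Viability read by CCK8 absorbance at 450 nm.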

BaF3 [5] = experiment: Antiproliferative activity against mouse BaF3 cells transfected with FLT3 ITD mutant assessed as cell growth inhibition incubated for 72 hrs by CCK-8 assay; type: functional; in short: as §2
[6] = molecular target: Platelet-derived growth factor receptor beta (Homo sapiens, UniProt P09619); experiment: Inhibition of PDGFRbeta (unknown origin) assessed as residual activity at 1 uM preincubated for 60 mins followed by ATP addition and measured after 1 hr by ADP-Glo assay relative to control; details: time 2.0 hrs
Sequence of Platelet-derived growth factor receptor beta (P09619 whole entry): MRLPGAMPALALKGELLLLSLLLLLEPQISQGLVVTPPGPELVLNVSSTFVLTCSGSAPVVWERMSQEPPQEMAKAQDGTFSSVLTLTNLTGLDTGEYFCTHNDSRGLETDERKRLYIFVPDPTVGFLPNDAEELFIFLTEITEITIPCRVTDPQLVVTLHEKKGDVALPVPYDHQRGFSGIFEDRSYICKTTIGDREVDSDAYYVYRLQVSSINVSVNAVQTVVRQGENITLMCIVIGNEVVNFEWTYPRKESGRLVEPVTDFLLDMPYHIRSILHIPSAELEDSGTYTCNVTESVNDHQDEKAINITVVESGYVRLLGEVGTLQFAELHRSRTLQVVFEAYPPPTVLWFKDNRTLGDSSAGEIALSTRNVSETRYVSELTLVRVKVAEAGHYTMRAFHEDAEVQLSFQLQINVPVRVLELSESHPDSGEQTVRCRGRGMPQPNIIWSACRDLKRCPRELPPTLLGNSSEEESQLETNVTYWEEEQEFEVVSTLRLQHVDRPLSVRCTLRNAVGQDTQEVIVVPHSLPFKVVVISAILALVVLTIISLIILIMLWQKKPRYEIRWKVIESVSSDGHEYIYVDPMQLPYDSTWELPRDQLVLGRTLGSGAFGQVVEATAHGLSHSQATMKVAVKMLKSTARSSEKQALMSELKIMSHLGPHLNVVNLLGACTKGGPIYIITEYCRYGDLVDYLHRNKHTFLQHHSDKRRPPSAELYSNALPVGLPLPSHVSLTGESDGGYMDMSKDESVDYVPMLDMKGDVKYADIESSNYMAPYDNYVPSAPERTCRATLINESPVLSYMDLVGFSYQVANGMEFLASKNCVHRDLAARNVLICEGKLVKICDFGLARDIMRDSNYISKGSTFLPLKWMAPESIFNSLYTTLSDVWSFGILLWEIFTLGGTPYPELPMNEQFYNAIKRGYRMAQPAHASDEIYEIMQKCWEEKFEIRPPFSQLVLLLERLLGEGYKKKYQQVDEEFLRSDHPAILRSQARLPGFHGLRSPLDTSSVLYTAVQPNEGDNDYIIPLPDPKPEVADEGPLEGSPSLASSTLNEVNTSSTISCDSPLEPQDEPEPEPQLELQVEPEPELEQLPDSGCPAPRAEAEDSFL

[7] = molecular target: Platelet-derived growth factor receptor alpha (Homo sapiens, UniProt P16234); experiment: Inhibition of PDGFRalpha (unknown origin) assessed as residual activity at 1 uM preincubated for 60 mins followed by ATP addition and measured after 1 hr by ADP-Glo assay relative to control; details: time 2.0 hrs
Sequence of Platelet-derived growth factor receptor alpha (P16234 whole entry): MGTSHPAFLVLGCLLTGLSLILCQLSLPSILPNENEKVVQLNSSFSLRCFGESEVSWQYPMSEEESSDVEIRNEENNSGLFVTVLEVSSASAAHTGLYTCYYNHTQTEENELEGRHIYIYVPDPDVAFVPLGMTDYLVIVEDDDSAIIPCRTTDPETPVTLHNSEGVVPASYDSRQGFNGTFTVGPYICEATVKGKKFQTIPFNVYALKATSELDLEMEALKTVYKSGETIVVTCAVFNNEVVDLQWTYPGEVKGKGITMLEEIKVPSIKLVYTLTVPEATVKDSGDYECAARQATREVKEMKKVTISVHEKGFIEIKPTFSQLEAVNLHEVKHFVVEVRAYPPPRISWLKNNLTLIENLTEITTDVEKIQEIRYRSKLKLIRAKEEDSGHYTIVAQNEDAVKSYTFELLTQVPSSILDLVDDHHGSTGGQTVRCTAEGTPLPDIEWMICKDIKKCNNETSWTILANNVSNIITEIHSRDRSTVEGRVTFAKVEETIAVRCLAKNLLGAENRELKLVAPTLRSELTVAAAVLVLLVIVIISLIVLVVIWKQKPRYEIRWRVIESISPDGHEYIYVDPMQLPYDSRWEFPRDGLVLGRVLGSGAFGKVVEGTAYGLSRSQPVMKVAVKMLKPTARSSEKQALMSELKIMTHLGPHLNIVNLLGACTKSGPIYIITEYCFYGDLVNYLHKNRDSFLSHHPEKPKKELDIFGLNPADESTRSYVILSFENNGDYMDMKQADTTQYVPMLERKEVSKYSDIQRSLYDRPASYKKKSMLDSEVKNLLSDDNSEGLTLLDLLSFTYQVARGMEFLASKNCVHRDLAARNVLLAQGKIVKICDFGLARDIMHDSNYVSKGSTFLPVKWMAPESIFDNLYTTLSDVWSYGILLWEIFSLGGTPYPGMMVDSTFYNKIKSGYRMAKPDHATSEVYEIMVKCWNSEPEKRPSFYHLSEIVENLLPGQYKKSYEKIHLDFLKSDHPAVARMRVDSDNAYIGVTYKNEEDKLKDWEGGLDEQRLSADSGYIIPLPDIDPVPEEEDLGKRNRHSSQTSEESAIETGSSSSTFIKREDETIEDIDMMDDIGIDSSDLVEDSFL

[8] = molecular target: Mitogen-activated protein kinase kinase kinase kinase 1 (Homo sapiens, UniProt Q92918); experiment: Inhibition of HPK1 (unknown origin) preincubated for 60 mins followed by ATP addition and measured after 1 hr by ADP-Glo assay
Sequence of Mitogen-activated protein kinase kinase kinase kinase 1 (Q92918 whole entry): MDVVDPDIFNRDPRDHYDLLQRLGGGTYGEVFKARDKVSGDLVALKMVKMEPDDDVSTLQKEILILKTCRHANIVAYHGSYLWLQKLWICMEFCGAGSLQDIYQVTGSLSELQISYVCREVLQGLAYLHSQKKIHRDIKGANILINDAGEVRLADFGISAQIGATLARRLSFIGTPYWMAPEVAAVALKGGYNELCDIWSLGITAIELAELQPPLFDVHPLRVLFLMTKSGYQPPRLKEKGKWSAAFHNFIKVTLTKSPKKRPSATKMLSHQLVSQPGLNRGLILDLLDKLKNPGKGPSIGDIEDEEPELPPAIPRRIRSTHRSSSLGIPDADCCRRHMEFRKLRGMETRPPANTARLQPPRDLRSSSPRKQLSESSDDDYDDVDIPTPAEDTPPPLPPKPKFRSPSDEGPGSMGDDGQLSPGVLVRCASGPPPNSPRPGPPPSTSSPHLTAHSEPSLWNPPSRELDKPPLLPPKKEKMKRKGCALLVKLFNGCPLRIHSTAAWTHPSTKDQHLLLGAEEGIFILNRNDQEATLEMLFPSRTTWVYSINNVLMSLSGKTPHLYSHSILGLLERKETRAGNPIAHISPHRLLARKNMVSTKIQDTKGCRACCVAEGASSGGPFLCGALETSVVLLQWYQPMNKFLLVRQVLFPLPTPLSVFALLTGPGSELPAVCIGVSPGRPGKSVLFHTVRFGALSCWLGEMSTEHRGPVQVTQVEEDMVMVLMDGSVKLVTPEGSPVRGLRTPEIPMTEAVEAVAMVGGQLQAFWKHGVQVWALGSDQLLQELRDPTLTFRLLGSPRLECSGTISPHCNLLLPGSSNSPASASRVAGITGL

[9] = molecular target: T1, Receptor-type tyrosine-protein kinase FLT3 (Homo sapiens, UniProt P36888); experiment: Inhibition of FLT3 (unknown origin) preincubated for 60 mins followed by ATP addition and measured after 1 hr by ADP-Glo assay
T1 sequence (P36888 whole entry): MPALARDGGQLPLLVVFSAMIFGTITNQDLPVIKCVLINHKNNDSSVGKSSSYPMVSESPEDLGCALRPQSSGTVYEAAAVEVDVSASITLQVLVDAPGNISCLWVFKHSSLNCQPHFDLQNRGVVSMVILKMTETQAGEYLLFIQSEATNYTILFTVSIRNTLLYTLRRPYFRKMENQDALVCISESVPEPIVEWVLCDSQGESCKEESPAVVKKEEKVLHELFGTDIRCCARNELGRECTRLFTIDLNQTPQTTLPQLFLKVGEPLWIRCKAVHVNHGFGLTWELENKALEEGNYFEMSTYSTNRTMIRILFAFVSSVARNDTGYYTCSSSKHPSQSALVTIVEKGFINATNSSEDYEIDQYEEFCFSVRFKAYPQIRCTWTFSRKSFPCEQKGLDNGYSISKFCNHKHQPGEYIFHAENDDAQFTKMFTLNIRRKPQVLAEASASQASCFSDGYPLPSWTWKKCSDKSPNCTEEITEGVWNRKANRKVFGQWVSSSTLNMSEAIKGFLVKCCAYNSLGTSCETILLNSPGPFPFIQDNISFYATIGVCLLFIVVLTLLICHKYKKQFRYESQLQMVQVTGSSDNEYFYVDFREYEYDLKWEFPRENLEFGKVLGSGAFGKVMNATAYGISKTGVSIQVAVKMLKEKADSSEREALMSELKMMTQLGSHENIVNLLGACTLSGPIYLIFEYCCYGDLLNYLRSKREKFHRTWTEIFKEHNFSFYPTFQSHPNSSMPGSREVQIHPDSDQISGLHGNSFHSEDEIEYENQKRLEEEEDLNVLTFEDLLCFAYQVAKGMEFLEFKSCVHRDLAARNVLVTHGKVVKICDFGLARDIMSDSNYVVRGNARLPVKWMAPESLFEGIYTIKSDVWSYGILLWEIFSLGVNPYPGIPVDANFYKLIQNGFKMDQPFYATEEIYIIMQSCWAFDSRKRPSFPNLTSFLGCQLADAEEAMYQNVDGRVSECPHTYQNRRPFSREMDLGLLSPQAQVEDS

BaF3 [10] = experiment: Antiproliferative activity against mouse BaF3 cells transfected with TEL fused PDGFRbeta assessed as cell growth inhibition incubated for 72 hrs by CCK-8 assay; type: functional; in short: as §2
MV4-11 [11] = experiment: Antiproliferative activity against human MV4-11 cells transfected with FLT3-ITD mutant assessed as cell growth inhibition incubated for 72 hrs by CCK-8 assay; type: functional
In short: (§3)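 Cells kept at 37 °C, 5% CO2. MV4-11 grown in IMDM with 10% FBS. MOLM13, MOLM14, U937 and HL-60 grown in RPMI 1640 with 10% FBS. OCI-AML-2 grown in α-MEM with 20% FBS. Seeded at 1500-3000 cells/well and exposed to a concentration series for 72 h. Viability read by CCK8 absorbance at 450 nm.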

MOLM-13 [12] = experiment: Antiproliferative activity against human MOLM-13 cells transfected with FLT3-ITD mutant assessed as cell growth inhibition incubated for 72 hrs by CCK-8 assay; type: functional; in short: as §3
HL-60 = experiment: Antiproliferative activity against human HL-60 cells transfected with wild type FLT3 assessed as cell growth inhibition incubated for 72 hrs by CCK-8 assay; type: functional; in short: as §3
U-937 = experiment: Antiproliferative activity against human U-937 cells transfected with wild type FLT3 assessed as cell growth inhibition incubated for 72 hrs by CCK-8 assay; type: functional; in short: as §3
MOLM-13 [13] = experiment: Inhibition of ERK phosphorylation at Thr202/Tyr204 residues in human MOLM-13 cells harboring FLT3-ITD mutant incubated for 4 hrs by Western blot analysis; type: cell-based; details: dose 0.01-3 µM
In short: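 Cells were exposed to the compound at a series of concentrations for 4 h, and whole-cell lysates were analysed by Western blot. MV4-11 cells were grown in IMDM with 10% FBS. MOLM13 and MOLM14 cells were grown in RPMI 1640 with 10% FBS. All cultures were kept at 37 °C with 5% CO2.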

MOLM-13 [14] = experiment: Induction of apoptosis in human MOLM-13 cells harboring FLT3-ITD mutant assessed as increase in cleaved PARP level incubated for 24 hrs by Western blot analysis; type: functional, cell-based; details: dose 0.1-3 µM
MOLM-14 = experiment: Induction of apoptosis in human MOLM-14 cells harboring FLT3-ITD mutant assessed as increase in cleaved caspase-3 level incubated for 24 hrs by Western blot analysis; type: functional, cell-based; details: dose 0.1-3 µM
OCI-AML2 = experiment: cells; type: functional; details: Homo sapiens, time 72 hrs

AUC(0-t) [1]: 1560 ng·h/mL
CL/F [2]: 6.67 mL/min/kg
GI50 (BaF3 [4]): 249 nM
GI50 (BaF3 [5]): 32 nM
Activity [6]: 0.15%
Activity [7]: 3.3%
IC50 [8]: > 10000 nM
IC50 [9]: 90.8 nM
GI50 (BaF3 [10]): 40 nM
GI50 (MV4-11 [11]): 284 nM
GI50 (MOLM-13 [12]): 466 nM
GI50 (HL-60): > 10000 nM
GI50 (U-937): > 10000 nM
GI50 (OCI-AML2): > 10000 nM
SMILES: CC(=O)Nc1cc(Oc2ccc(NC(=O)Cc3ccccc3C(F)(F)F)cc2)ncn1
Activity (MV4-11 [3]): Dose-Dependent Effect
inhibition (MOLM-13 [13]): Dose-Dependent Effect
Activity (MOLM-13 [14]): Dose-Dependent Effect
Activity (MOLM-14): Dose-Dependent Effect
